Screening data: PubChem, several laboratories
NF-kB neuron act – NF-kB expression increase, human neuronal cells | fold change at 12.5 µM | AID 1239 | actives 1.6% (n = 190,000) | NF-kB reporter expression; active compounds read high; in the data active = fold change above about 3.3
APP 5'UTR act – activates APP 5'UTR luciferase reporter | SH-SY5Y APP 5'UTR luciferase reporter, luminescence; zero percent = DMSO vehicle wells | activation, % at 2 µM | actives 1% (n = 190,000);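 active = activation above a set limit, based on mean plus 3 SD of controls, cut at about 140% in these data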
STAT1 blocker – reduces IFN-gamma driven STAT1 reporter signal; inhibition, % at 5.5 µM; actives 0.35% (n = 200,000); NIH 3T3 STAT1-luciferase reporter, luminescence;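 active = inhibition above a set limit, the mean inhibition across all tested compounds plus 3 SD, cut at about 34% in these data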
STAT3 act – STAT3 signaling activation. U3A cells, IL-6 STAT3-luciferase reporter, luminescence; 100% = signal with IL-6 EC80 alone. AID 871. actives 0.91% (n = 190,000). activation (% of control), % at 5.6 µM;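 active = activation above the screen-wide mean of compound activation plus 3 SD, cut at about 130% in these data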
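Test system: Human STAT1-deficient U3A cells with stable STAT3-luciferase reporter | Also added: Interleukin-6, 33 ng/mL | Timing: Compound pre-incubation 1 h before IL-6, then 6 h stimulation at 37 °C | Technique: Luciferase reporter luminescence | Read-out: Percent of IL-6-only median luminescence | Benchmarks: IL-6-only wells as 100% reference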
STAT1 activator – activators of IFN-gamma induced STAT1 signaling | activation (% of control), % at 5.5 µM | NIH 3T3 STAT1-luciferase reporter, luminescence; 100% = IFN-gamma alone, no compound | actives 2.6% (n = 200,000);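 active = activation above the screen-wide mean activation plus 3 SD, cut at about 130% in these data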
STAT3 blocker – inhibitors of IL-6 induced STAT3 signaling; U3A cells, IL-6 STAT3-luciferase reporter, luminescence; host cell line lacks STAT1; inhibition, % at 5.5 µM; actives 0.89% (n = 190,000);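 active = inhibition above the mean inhibition across all screened compounds plus 3 SD, cut at about 44% in these data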
Large screens that a line does not name were inactive; ! = not active in a repeat. Only some compounds are listed: those with a hit (about 5.1% of all), similar ones and a draw of the others.

Cc1ccccc1-c1nc(-c2ccccn2)no1	STAT1 blocker 77, STAT3 blocker 99
Cc1nnc(SCc2cccc([N+](=O)[O-])c2)o1	none
COc1ccc(C2OC(=O)CC2C(=O)NC2CCCCCC2)cc1OC (configuration not stated)	none
N/C(=N\OC(=O)Cc1ccccc1)c1ccccc1Cl	STAT1 activator 147
C=CCOC(=O)C1=C[C@H](c2ccccc2)[C@@H](CCCO)[C@H](OCC)O1	none (no result: STAT3 act, STAT3 blocker)
O=C(N/N=C/c1ccc[nH]1)c1ccccc1[N+](=O)[O-]	none
Cc1cccc(CSc2cccc3cccnc23)c1	STAT1 activator 145.9
O=C(Nc1cccc(-c2nnc(-c3ccco3)o2)c1)C(c1ccccc1)c1ccccc1	none
CCOC(=O)C(=CNc1cc(C)nn1C(C)(C)C)C(=O)OCC	none (no result: APP 5'UTR act)
Cn1/c(=N/NC(=O)c2ccccc2F)sc2ccccc21	STAT1 activator 149
CCOC(=O)C1CCCN(C(=O)c2cc(Nc3ccc(OC)cc3)nc3ccccc23)C1 (configuration not stated)	none
Cc1ccc2oc(-c3ccccc3)nc2c1	STAT1 activator 134
O=C1/C(=C\c2ccco2)CCC/C1=C\c1ccco1	NF-kB neuron act 5.9
O=[N+]([O-])c1ccccc1S(=O)(=O)NC1CCCC1	none
C(=N\N(c1ccccc1)c1ccccc1)/c1ccc2c(c1)OCO2	none
O=C(OCC(=O)N1CCc2ccccc21)c1ccccc1	none
CCc1nnc(N2C(=O)c3cccc4cccc(c34)C2=O)s1	STAT3 act 135
Cc1ccc2oc(-c3cccc(N)c3)nc2c1	NF-kB neuron act 8.9, APP 5'UTR act 158
COc1ccc(-c2cn3ccccc3n2)cc1OC	STAT3 act 173.3, STAT1 activator 129.5
COC(=O)c1c(-c2ccccc2Cl)noc1/C=C/N(C)C	none
CCOC(=O)C1C2C=CC3(CN(C4CCCC4)C(=O)C13)O2 (configuration not stated)	none
Cc1ccc(C2=N/C(=C\N3CCCCC3)C(=O)O2)cc1	STAT1 activator 142
O=C(CSc1nnc2ccccn12)N1CCc2ccccc21	STAT1 activator 135
CCOC(=O)c1cnc(SCCN2CCOCC2)nc1N	none
Cc1cc(/C=N/NC(=O)c2cccs2)c(C)n1-c1cnccn1	STAT1 activator 146.6
CC(C)c1ccc(S(=O)(=O)/N=C2/C=C(Sc3ncn[nH]3)C(=O)c3ccccc32)cc1	STAT3 act 152
COc1ccc(C(=O)Nc2ccc(Cl)c(Cl)c2)c(OC)n1	NF-kB neuron act 4.6, STAT3 act 136, STAT1 activator 131
O=C(O)/C=C\C(=O)Nc1ccccc1C#Cc1ccccc1	NF-kB neuron act 6.8, STAT1 activator 140
Cc1cc(=O)[nH]c(S/C=C/c2ccccc2)n1	NF-kB neuron act 4.1
Cc1ccnc(N/N=C/c2ccccc2)n1	STAT1 activator 145.1
COC(=O)CCCSc1nccn1-c1ccccc1	NF-kB neuron act 6
COc1ccc(C(=O)Nc2ccc(S(=O)(=O)Nc3onc(C)c3C)cc2)c(OC)c1	none
CC1CCC2C(C1)Nc1c(C(=O)O)cccc1C2(C)C (configuration not stated)	none
O=C(Nc1ccccc1)N1CCN(S(=O)(=O)c2ccccc2)CC1	none
CSC(=S)N/N=C(\C)c1ccccc1	NF-kB neuron act 5.94
O=C(CSc1ccccc1)Nc1nccs1	none
C/C(=C\C(=O)c1ccncc1)Nc1ccccc1O	NF-kB neuron act 6
O=C(CNC(=O)C12CC3CC(CC(C3)C1)C2)N/N=C\c1ccccn1	none
COc1ccc(-c2cc(=Nc3c(C)n(C)n(-c4ccccc4)c3=O)c3ccccc3o2)cc1	STAT1 activator 142
O=C(NC1CCCCC1)c1noc2c1CCCCC2	STAT1 activator 149
Cc1ccc(OCC(=O)c2cc(C)n(Cc3cccs3)c2C)c([N+](=O)[O-])n1	STAT1 blocker 43, STAT3 blocker 52
Cc1ccc(/C=N/NC(=O)c2ccccn2)o1	STAT1 activator 130
CCc1nc2ccccc2n1CC1CC1(Cl)Cl (configuration not stated)	none
COc1ccc(/C=C/C(=O)c2c(O)cc(C)oc2=O)c(OC)c1	NF-kB neuron act 4.1, STAT1 activator 138
COc1ccc(/C=N/NC(=O)COc2ccccc2-c2ccccc2)cc1	NF-kB neuron act 5.3
COc1cc(CNCCc2ccccc2)cc(Br)c1OCC(=O)Nc1ccccc1C	none
COc1ccc(C(=O)NC(=O)NC2(C(Cl)(Cl)Cl)OCCO2)cc1	NF-kB neuron act 5.1, APP 5'UTR act 226
O=C(Nc1ccc(-c2nc3ccccc3s2)c(OC(=O)c2ccccc2)c1)c1ccccc1	APP 5'UTR act 208
Cc1cccn2cc(-c3cc4ccccc4oc3=O)nc12	NF-kB neuron act 3.9, STAT1 activator 137
O=C1ON=C(c2ccccc2)/C1=C/c1ccc(OS(=O)(=O)c2ccccc2)cc1	none
COC(=O)c1c(N(S(C)(=O)=O)S(C)(=O)=O)sc2c1CCN(c1ncc(C(F)(F)F)cc1Cl)C2	NF-kB neuron act 3.4
CCCCOc1ccc(OC(=O)c2cccnc2)cc1	none
Cc1ccc(N2NC(C)(c3cccs3)NC2=S)cc1 (configuration not stated)	NF-kB neuron act 3.33
O=C(CSc1nc2ccccc2s1)Nc1ccc(N2CCOCC2)c(Cl)c1	none
Cc1cc(/C=N/NC(N)=S)c(C)n1-c1ccc(Cl)c(Cl)c1	NF-kB neuron act 7.8
CCCCN=c1scc(-c2ccc3c(c2)NC(=O)CO3)n1N=C1CCCC1	none
Cc1cccc(NC(=O)c2sc3nc(N)c(C#N)cc3c2N)c1	none
Cc1ccc(NC(=O)CCSc2ccccn2)cc1	STAT1 activator 142.0
COc1cc(/C=N/NC(=S)NCCN2CCOCC2)ccc1O	none
COc1ccc(Oc2nc(-c3ccccn3)ncc2OC)cc1	none
Oc1ccc(/C=C/c2cc(O)cc(O)c2)cc1	NF-kB neuron act 22.6, APP 5'UTR act 150.8
CCCc1nc(Nc2nc3ccccc3o2)nc(C)c1C(=O)OCC	STAT1 activator 144
O=C(O/N=C/c1ccc2c(c1)OCO2)c1ccccc1Cl	NF-kB neuron act 3.7
O=C(Nc1ccccc1)c1ccncc1	none
Cc1cc(C)n(-c2n[nH]c(C)c2[N+](=O)[O-])n1	none (no result: NF-kB neuron act)
